# Measurements taken from article PMC4576993 (Leukemia, 2011).
# Several values for one entry are separate records, joined by “and”; a condition that tells them apart may be missing. Identical values can stand only once. Entries after “also recorded” stand apart in the source; their conditions may differ.
# Assays:
# [1] = Plasma vosaroxin pharmacokinetics in patients; assay type: in vivo, human; details: for half-life: T1/2, mean
# [2] = tested on: relapsed or refractory leukemia; assay: Clinical response; assay type: in vivo, human
# Outline: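 Dosing was a ~10 min IV infusion, either weekly (days 1, 8, 15; 18–90 mg/m2) or twice weekly (days 1, 4, 8, 11; 9–50 mg/m2), in 28-day cycles, up to 4(+2) cycles. Marrow aspirate or biopsy and peripheral blood were taken at each cycle end (~day 28). Response followed IWG criteria: MLFS was marrow blasts <5%; CR added no circulating blasts, no extramedullary disease, neutrophils >1×10^9/l and platelets ≥100×109/l; CRp was CR with incomplete platelet recovery.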
# [3] = rat tissue distribution studies; no reference given; cited from earlier work
# P-glycoprotein = details: cited from earlier work
# p53 = details: cited from earlier work
smiles,measurement,setting,value
"CN[C@H]1CN(c2ccc3c(=O)c(C(=O)O)cn(-c4nccs4)c3n2)C[C@@H]1OC [vosaroxin, (+)-1,4-dihydro-7-(trans-3-methoxy-4-methylamino-1-pyrrolidinyl)-4-oxo-1-(2-thiazolyl)-1,8-naphthyridine-3-carboxylic acid]","Differences in clearance based on age, sex, body weight or body surface area",[1]; age overall and <65 versus ≥65 years,No significant differences in clearance
same,Average total body clearance,[1]; all patients,2 l/h/m^2
same,Induction or inhibition of vosaroxin metabolism after repeated doses,"[1]; clearance compared weekly vs days 1, 4, 8 and 11",No induction or inhibition of vosaroxin metabolism was evident
same,Plasma exposure (AUC) versus dose,[1]; dose range 9–90 mg/m^2,dose proportional; also recorded: increased proportionally with an increase in dose
same,AUC(0-t),"[1]; human, plasma, intravenous, 72 mg/m2",32500 ng·h/mL
same,AUC(0-inf),"[1]; human, plasma, intravenous, 72 mg/m2, AUCinf, mean, weekly, Day 1, 72 mg/m^2, N 11, cycle 1",39400 ng·h/mL
same,clearance,"[1]; human, plasma, intravenous, 72 mg/m2, CL, mean, weekly, Day 1, 72 mg/m^2, N 11, cycle 1",69.3 mL/min
same,MRT,"[1]; human, plasma, intravenous, 72 mg/m2, MRT, mean, weekly, Day 1, 72 mg/m^2, N 11, cycle 1",33.9 h
same,Vd,"[1]; human, plasma, intravenous, 72 mg/m2, Vss, mean, weekly, Day 1, 72 mg/m^2, N 11, cycle 1",130 L
same,Cmax,"[1]; human, plasma, intravenous, 72 mg/m^2",1920 ng/mL
same,AUC(0-inf),"[1]; human, plasma, intravenous, AUCinf, mean, twice weekly, Day 1, 9–50 mg/m^2, N 31, cycle 1",14200 ng·h/mL
same,AUC(0-inf),"[1]; human, plasma, intravenous, AUCinf, mean, twice weekly, Day 8, 9–50 mg/m^2, N 29, cycle 1",15600 ng·h/mL
same,AUC(0-inf),"[1]; human, plasma, intravenous, AUCinf, mean, twice weekly, Day 11, 9–50 mg/m^2, N 28, cycle 1",16000 ng·h/mL
same,clearance,"[1]; human, plasma, intravenous, Average total body clearance, all patients",66.7 mL/min
same,clearance,"[1]; human, plasma, intravenous, CL, mean, twice weekly, Day 1, 9–50 mg/m^2, N 31, cycle 1",72.8 mL/min
same,clearance,"[1]; human, plasma, intravenous, CL, mean, twice weekly, Day 8, 9–50 mg/m^2, N 29, cycle 1",75.7 mL/min
same,clearance,"[1]; human, plasma, intravenous, CL, mean, twice weekly, Day 11, 9–50 mg/m^2, N 28, cycle 1",75.3 mL/min
same,clearance,"[1]; human, plasma, intravenous, CL, mean, weekly, Day 1, 18–90 mg/m^2, N 41, cycle 1",65.3 mL/min
same,MRT,"[1]; human, plasma, intravenous, MRT, mean, twice weekly, Day 1, 9–50 mg/m^2, N 31, cycle 1",33.9 h
same,MRT,"[1]; human, plasma, intravenous, MRT, mean, twice weekly, Day 8, 9–50 mg/m^2, N 29, cycle 1",28.6 h
same,MRT,"[1]; human, plasma, intravenous, MRT, mean, twice weekly, Day 11, 9–50 mg/m^2, N 28, cycle 1",30.8 h
same,half-life,"[1]; human, plasma, intravenous, twice weekly, Day 1, 9–50 mg/m^2, N 31, cycle 1",1590 min
same,half-life,"[1]; human, plasma, intravenous, twice weekly, Day 4, 9–50 mg/m^2, N 30, cycle 1",1690 min
same,Vd,"[1]; human, plasma, intravenous, Vss, mean, twice weekly, Day 1, 9–50 mg/m^2, N 31, cycle 1",142 L
same,Vd,"[1]; human, plasma, intravenous, Vss, mean, twice weekly, Day 8, 9–50 mg/m^2, N 29, cycle 1",126 L
same,Vd,"[1]; human, plasma, intravenous, Vss, mean, twice weekly, Day 11, 9–50 mg/m^2, N 28, cycle 1",136 L
same,Drug accumulation (AUC72 ratio) day 11/day 1,"[1]; twice-weekly schedule, repeated doses, n=28, P<0.05",1.2
same,Drug accumulation (AUC72 ratio) day 4/day 1,"[1]; twice-weekly schedule, repeated doses, n=29, P<0.05",1.2
same,Median time to morphologic leukemia-free state after first dose,[2]; 16 patients,32.5 days
same,"Time to morphologic leukemia-free state after first dose, range",[2]; 16 patients,21–51 days
same,Patients with response of CR or CRp,"[2]; 73 treated patients, both schedules",Five
same,Additional patients with morphologic leukemia-free state (beyond CR/CRp),[2]; both schedules,11 patients
same,"Duration of CR/CRp responses, range",[2]; five responding patients,1.7–19.2 months
same,Median duration of CR/CRp responses,[2]; five responding patients,3.1 months
same,Patients achieving morphologic leukemia-free state,[2]; once weekly with ≥50 mg/m^2,12 patients
same,Patients achieving morphologic leukemia-free state,[2]; twice weekly with ≥30 mg/m^2,4 patients
same,Time plasma concentration >1 μmol/l in the other two patients with CR or CRp,[2]; weekly time above threshold,10 h and 16 h
same,Concentration in bone marrow relative to blood,[3],~ 30 fold
same,Substrate for P-glycoprotein,P-glycoprotein,not a substrate for P-glycoprotein
same,Dependence of activity on p53,p53,independent of p53
